CASP6 VEID inh = inhibitors of human caspase-6; P55212; purified caspase-6, Z-VEID-R110 cleavage fluorescence; inhibition, % at 12.5 µM; 350,000 tested, 0.53% active;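 active = mean inhibition across replicates at least about 35%, with every replicate also reaching that limit, limit read from the data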;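 note: 0% = median of neutral control wells and 100% = no fluorescence left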
ASAP1 inh = inhibitors of human ASAP1 ArfGAP activity. inhibition, % at 16.5 µM. AID 624377. 360,000 tested, 0.19% active. ASAP1-stimulated ARF1 GTP hydrolysis, GDP FP detection. Q9ULH1;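 note: 0% = vehicle with enzyme and substrate and 100% = no enzyme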
LEDGF integ inh = blocks HIV-1 LEDGF/p75-dependent DNA integration | AID 743269 | inhibition, % at 3.7 µM | TR-FRET IN-LEDGF/p75 DNA integration, Eu/Cy5 | 370,000 tested, 0.64% active;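 active = inhibition above the screen-wide mean plus 3 SD, cut at about 13% in these data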;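 note: signal is the Cy5 over europium emission ratio at 671 and 618 nm; 0% = plate median of compound wells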
ARFGAP1 inhibitor = inhibitors of rat ARFGAP1; inhibition, % at 16.5 µM; Arfgap1-stimulated ARF1 GTP hydrolysis, GDP FP detection; AID 651572; 360,000 tested, 0.26% active;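 active = inhibition above a per-plate limit, mean inhibition of low control wells plus 3 SD, cut at about 25% in these data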;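 note: 0% = DMSO wells with enzyme and 100% = wells lacking Arfgap1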
Target sequence (Q62848 1-136 limits assumed): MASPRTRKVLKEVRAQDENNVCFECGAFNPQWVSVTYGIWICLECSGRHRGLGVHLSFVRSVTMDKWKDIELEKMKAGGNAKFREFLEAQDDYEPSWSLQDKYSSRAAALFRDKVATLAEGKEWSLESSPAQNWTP
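Replicates: Single well per compound | Assay system: Truncated rat Arfgap1 GAP domain | Control set: No-Arfgap1 wells (100%) versus DMSO full-reaction wells (0%) | Times: Enzyme reaction 120 min at 25 °C after 20 min preincubation | Reagent: Human ARF1(Δ1-17)-GTP substrate | Measured by: Tracer-displacement fluorescence polarization with EDTA stop, 620/688 nm | Measure: Percent inhibition of Arfgap1-stimulated GTP hydrolysis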
TDP2 absorb = blocks human TDP2 phosphodiesterase activity; inhibition, % at 12.8 µM; AID 720702; recombinant TDP2, T5PNP hydrolysis, p-nitrophenol absorbance 415 nm; 370,000 tested, 0.34% active;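 active = inhibition above the mean of all tested compounds plus 3 SD, set per campaign, cut at about 25% in these data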;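 note: 0% = DMSO with enzyme and 100% = buffer with substrate but no TDP2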
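Assay system: Recombinant human TDP2 | Quantity: 120 nM TDP2 per well | Incubation: 2 h at 37 °C | Signal: Epi absorbance | Evaluation: Percent inhibition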
CASP1 counter = caspase-1 (human) inhibition counter-screen; shares compounds with CASP6 VEID inh; purified caspase-1, Z-YVAD-R110 cleavage fluorescence; activity change, negative = inhibition, % at 35 µM; 100 tested, under 10 active;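 active = compounds lowering fluorescence whose fitted half-maximal concentration is no more than twice their top tested dose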
Target sequence (P29466 whole entry, looked up): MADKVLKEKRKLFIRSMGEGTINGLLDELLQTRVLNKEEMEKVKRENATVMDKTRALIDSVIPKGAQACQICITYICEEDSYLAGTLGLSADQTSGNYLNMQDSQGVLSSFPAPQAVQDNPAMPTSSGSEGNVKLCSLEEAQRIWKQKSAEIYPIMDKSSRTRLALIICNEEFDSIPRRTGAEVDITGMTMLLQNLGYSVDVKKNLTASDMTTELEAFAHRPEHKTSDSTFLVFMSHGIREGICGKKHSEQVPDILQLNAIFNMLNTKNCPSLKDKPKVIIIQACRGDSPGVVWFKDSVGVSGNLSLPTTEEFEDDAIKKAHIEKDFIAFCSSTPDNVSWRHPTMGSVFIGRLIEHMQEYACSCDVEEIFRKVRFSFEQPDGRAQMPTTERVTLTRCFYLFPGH
TDP2 confirm = human TDP2 inhibition, confirmation; shares compounds with TDP2 absorb; recombinant human TDP2, absorbance read-out; inhibition, % at 12.8 µM; 1,100 tested, 22% active;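 note: 0% = vehicle with enzyme and 100% = no enzyme buffer only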
IN multimer act = counter-screen for LEDGF/p75 integration inhibitors: HIV-1 integrase multimerization activators; shares compounds with LEDGF integ inh; TR-FRET HIV-1 integrase multimerization, biochemical; activation, % at 7.7 µM; 2,000 tested, 17% active; in the data active = activation above about 8.9%
TRFRET interf = counter-screen for LEDGF/p75 integration inhibitors: TR-FRET optical interference. shares compounds with LEDGF integ inh. TR-FRET optical interference counterscreen, HIV-1 IN multimerization. inhibition, % at 7.7 µM. 2,000 tested, under 10 active. AID 1053135;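 active = inhibition above the mean over all tested compounds plus 3 SD, which no compound reached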;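 note: 0% = integrase with antibodies and DMSO and 100% = antibodies without integrase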
LEDGF integ conf = LEDGF/p75-dependent HIV-1 integration inhibition, confirmation; shares compounds with LEDGF integ inh; TR-FRET LEDGF/p75-dependent HIV-1 integration, biochemical; inhibition, % at 3.7 µM; 2,000 tested, 36% active; in the data active = inhibition above about 14%
An asterisk follows results filed as active; . = not tested or not shown. The list is not random: actives were taken first. Their share in the collection is about 1.3%. Cut-off read from the data, not from the text of the source, unless noted: active = inhibition above about 25%; inactive = the rest.

SMILES | CASP6 VEID inh | ASAP1 inh | LEDGF integ inh | ARFGAP1 inhibitor | TDP2 absorb | CASP1 counter | IN multimer act | TRFRET interf | LEDGF integ conf | others
O=C(COC(=O)c1ccccc1)Nc1ncc([N+](=O)[O-])s1 | 84* | -1 | 15* | -10 | 4 | -7 | 4 | -22 | 34*
CCC(C)[C@H](NC(=O)NCCCN1CCOCC1)C(=O)OC (stereo partly specified) | . | 1 | 0 | -6 | -6 | . | . | . | .
COc1cccc(C(C(=O)NC2CCCCC2)N(Cc2ccco2)C(=O)c2ccccn2)c1 (stereo unspecified) | 4 | 8 | -1 | 2 | 15 | . | . | . | .
O=C(O)C1CCCCC1C(=O)Nc1cccc(Br)c1 (stereo unspecified) | 75* | -5 | 5 | -7 | -13 | -2 | . | . | .
COc1ccc(Cc2c(O)nc(SCC(C)C)[nH]c2=O)cc1 | -2 | -1 | 0 | -4 | -1 | . | . | . | .
Cc1ccc(NC(=O)c2ccc(Cl)c(NC(=O)c3cccs3)c2)cc1 | 0 | 9 | -2 | -5 | 4 | . | . | . | .
Cc1ccc(S(=O)(=O)N2[C@@H](c3ccc(Cl)cc3)C(C(=O)O)=CC[C@H]2c2ccc(Cl)c(Cl)c2)cc1 | 19 | -3 | 4 | -18 | 1 | . | . | . | .
O=[N+]([O-])c1c(Nc2ccccn2)cc(Cl)c2nonc12 | 59* | -12 | 70* | 17 | 87* | -1 | 2 | -7 | 40* | TDP2 confirm=47*
CC(=O)N1[C@H](C(=O)NCC2CC2)[C@@H](CO)[C@@H]2Cn3c(ccc(C4=CCCC4)c3=O)[C@@H]21 | -1 | . | . | . | . | . | . | . | .
Nc1cc2c(cc1Br)[nH]c(=O)c1ccccc12 | 42* | -3 | -2 | 14 | 14 | 6 | . | . | .
COc1ccc(NS(=O)(=O)c2ccc3c(c2)[C@H]2C=CC[C@H]2[C@@H](c2ccc(C(=O)O)cc2)N3)cc1 | 53* | 5 | 52* | -12 | 2 | 3 | 26* | -94 | 58*
COCCn1c2nc(=O)n(-c3ccccc3)c(=O)c-2nc2ccccc21 | 70* | 18 | 0 | -1 | 6 | 5 | . | . | .
O=C1CC(=O)N2CCSC2=N1 | -5 | 7 | 2 | -11 | -9 | . | . | . | .
O=C(O)CC(CCc1ccccc1)OC1OC(CO)C(O)C(O)C1O (stereo unspecified) | 71* | 0 | 85* | 9 | 5 | 22 | 87* | -441 | 92*
Cc1c(NC(=O)C(C)OC(=O)c2ccc([N+](=O)[O-])s2)c(=O)n(-c2ccccc2)n1C (stereo unspecified) | 94* | 8 | 8 | 9 | 44* | 4 | . | . | . | TDP2 confirm=32*
CN(C)CC(=O)Nc1ccc2c(c1)[C@H]1C[C@@H](CC(=O)NCc3ccncc3)O[C@H](CO)[C@H]1O2 | -3 | . | . | . | . | . | . | . | .
O=C(O)/C(=C\c1ccc(Cl)c([N+](=O)[O-])c1)c1ccc(S(=O)(=O)N2CCCC2)s1 | 70* | -1 | -1 | -5 | -2 | 11 | . | . | .
Cn1cccc1C(=O)OCC(=O)Nc1sccc1C#N | 2 | 4 | 3 | 1 | 6 | . | . | . | .
Cc1oc2c(cc(NS(=O)(=O)c3ccc(C(C)C)cc3)c3ccccc32)c1C(=O)O | 39* | 0 | 3 | -2 | 3 | 12 | . | . | .
CC(C)CCN1CC(=O)N2[C@@H](Cc3c([nH]c4ccccc34)C2(C)C)C1=O | -3 | -13 | 0 | -2 | -1 | . | . | . | .
Oc1cc(NCCN2CCOCC2)cc2cccnc12 | 90* | -1 | 37* | -7 | 31* | -2 | -3 | 10 | 42* | TDP2 confirm=13
CCOC(=O)C1CCN(C(=O)c2ccc(C)c(S(=O)(=O)N3CCCC3)c2)CC1 | -1 | 1 | 0 | 6 | -7 | . | . | . | .

Screening results: PubChem BioAssay, several laboratories
